In brackets after ≈: the same amount, converted by molar mass. Activity calls are given as the source filed them. No cut-off for these calls is given here.
What was measured:
Staphylococcus aureus = test: Antibacterial activity against Staphylococcus aureus ATCC 25923 assessed as inhibition of bacterial growth by standard broth microdilution method; format: functional
How it was run: (§1)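 Broth microdilution in 96-well plates. Overnight culture (5 μl) moved into 5 ml fresh medium and grown to log phase, then diluted to 2 × 10^6 CFU ml−1. Each well received 100 μl cell suspension plus 100 μl of compound at various concentrations (200 μl final). Read-out was MIC. Run three times.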

Escherichia coli = test: Antibacterial activity against Escherichia coli ATCC 25922 assessed as inhibition of bacterial growth by standard broth microdilution method; format: functional; how it was run: as §1
Salmonella [1] = test: Antibacterial activity against Salmonella ATCC 12022 assessed as inhibition of bacterial growth by standard broth microdilution method; format: functional; how it was run: as §1
Pseudomonas aeruginosa [2] = test: Antibacterial activity against Pseudomonas aeruginosa ATCC 27853 assessed as inhibition of bacterial growth by standard broth microdilution method; format: functional; how it was run: as §1
Pseudomonas aeruginosa [3] = test: Antibacterial activity against Pseudomonas aeruginosa ATCC 27853 assessed as reduction in living bacterial cell counts at 1X to 4XMIC measured within 2 hrs by time-kill assay; format: functional, organism-based
Pseudomonas aeruginosa [4] = test: Bacteriostatic activity against Pseudomonas aeruginosa ATCC 27853 at 1X to 4XMIC measured after 2 to 24 hrs by time-kill assay; format: functional, organism-based; conditions: time 2-24 hrs
Salmonella [5] = test: Antibacterial activity against Salmonella ATCC 12022 assessed as inhibition of bacterial growth at 0.5XMIC measured for 24 hrs by time-kill assay; format: functional, organism-based
Salmonella [6] = test: Bacteriostatic activity against Salmonella ATCC 12022 at 1X to 4XMIC measured after 2 to 24 hrs by time-kill assay; format: functional, organism-based; conditions: time 2-24 hrs
Pseudomonas aeruginosa [7] = test: Antibacterial activity against Pseudomonas aeruginosa ATCC 27853 assessed as inhibition of bacterial growth at 0.5XMIC measured for 24 hrs by time-kill assay; format: functional, organism-based
Salmonella [8] = test: Antibacterial activity against Salmonella ATCC 12022 assessed as reduction in living bacterial cell counts at 1X to 4XMIC measured within 2 hrs by time-kill assay; format: functional, organism-based

Row | Molecule | MIC (Staphylococcus aureus) [µM] | MIC (Escherichia coli) [µM] | MIC (Salmonella [1]) [µM] | MIC (Pseudomonas aeruginosa [2]) [µM] | Activity (Pseudomonas aeruginosa [3]) | Activity (Pseudomonas aeruginosa [4]) | Activity (Salmonella [5]) | Activity (Salmonella [6]) | Activity (Pseudomonas aeruginosa [7]) | Activity (Salmonella [8])
1 | CCC1CCc2c(sc(NC(=O)c3ccc(C)cc3C)c2C(=O)O)C1 (stereo unspecified) | 3.5 (≈ 1.25 µg/mL) | 3.5 (≈ 1.25 µg/mL) | 1.75 (≈ 0.626 µg/mL) | 1.75 (≈ 0.626 µg/mL) | – | – | – | – | – | –
2 | CC1CCc2c(sc(NC(=O)c3ccccc3)c2C(=O)O)C1 (stereo unspecified) | 99.2 (≈ 31.3 µg/mL) | 1.56 (≈ 0.492 µg/mL) | 1.56 (≈ 0.492 µg/mL) | 1.56 (≈ 0.492 µg/mL) | – | – | – | – | – | –
3 | CC1CCc2c(sc(NC(=O)c3c(F)cccc3F)c2C(=O)O)C1 (stereo unspecified) | 1.4 (≈ 0.492 µg/mL) | 11.1 (≈ 3.9 µg/mL) | 1.4 (≈ 0.492 µg/mL) | 1.4 (≈ 0.492 µg/mL) | – | – | – | – | – | –
4 | Cc1c(C(=O)Nc2sc3c(c2C(=O)O)CCC(C)C3)cccc1[N+](=O)[O-] (stereo unspecified) | 83.6 (≈ 31.3 µg/mL) | 0.64 (≈ 0.24 µg/mL) | 1.31 (≈ 0.49 µg/mL) | 1.31 (≈ 0.49 µg/mL) | – | – | – | – | – | –
5 | CCC1CCc2c(sc(NC(=O)c3ccccc3Cl)c2C(=O)O)C1 (stereo unspecified) | 1.72 (≈ 0.626 µg/mL) | 1.72 (≈ 0.626 µg/mL) | 1.72 (≈ 0.626 µg/mL) | 1.72 (≈ 0.626 µg/mL) | – | – | – | – | – | –
6 | O=C(Nc1sc2c(c1C(=O)O)CCCC2)c1ccc(Cl)cc1 | 1.46 (≈ 0.49 µg/mL) | 1.46 (≈ 0.49 µg/mL) | 1.46 (≈ 0.49 µg/mL) | 1.46 (≈ 0.49 µg/mL) | – | – | – | – | – | –
7 | CC1CCc2c(sc(NC(=O)c3ccccc3I)c2C(=O)O)C1 (stereo unspecified) | 1.11 (≈ 0.49 µg/mL) | 1.11 (≈ 0.49 µg/mL) | 0.54 (≈ 0.238 µg/mL) | 1 (≈ 0.441 µg/mL) | Active | Active | inactive | Active | inactive | Active
8 | CC1CCc2c(sc(NC(=O)c3cc(Cl)ccc3F)c2C(=O)O)C1 (stereo unspecified) | 2.66 (≈ 0.978 µg/mL) | 1.33 (≈ 0.489 µg/mL) | 1.33 (≈ 0.489 µg/mL) | 1 (≈ 0.368 µg/mL) | – | – | – | – | – | –
9 | GENTAMICIN | 1.27 | – | – | – | – | – | – | – | – | –
10 | O=C(O)c1cn(C2CC2)c2cc(N3CCNCC3)c(F)cc2c1=O [CIPROFLOXACIN] | – | 1.27 (≈ 0.421 µg/mL) | 2.54 (≈ 0.842 µg/mL) | 10.1 (≈ 3.35 µg/mL) | – | – | – | – | – | –
11 | CCC1CCc2c(sc(NC(=O)c3ccc([N+](=O)[O-])cc3)c2C(=O)O)C1 (stereo unspecified) | 6.68 (≈ 2.5 µg/mL) | 6.68 (≈ 2.5 µg/mL) | 1.67 (≈ 0.625 µg/mL) | 1.67 (≈ 0.625 µg/mL) | – | – | – | – | – | –
12 | CCC1CCc2c(sc(NC(=O)c3cccc([N+](=O)[O-])c3F)c2C(=O)O)C1 (stereo unspecified) | 1.25 (≈ 0.491 µg/mL) | 19.9 (≈ 7.82 µg/mL) | 19.9 (≈ 7.82 µg/mL) | 0.61 (≈ 0.239 µg/mL) | – | – | – | – | – | –
13 | Cc1ccc(C(=O)Nc2sc3c(c2C(=O)O)CCC(C)C3)c(C)c1 (stereo unspecified) | 1.43 (≈ 0.491 µg/mL) | 5.69 (≈ 1.95 µg/mL) | 1.43 (≈ 0.491 µg/mL) | 1.43 (≈ 0.491 µg/mL) | – | – | – | – | – | –
14 | CCC1CCc2c(sc(NC(=O)c3ccc(F)cc3)c2C(=O)O)C1 (stereo unspecified) | 1.8 (≈ 0.625 µg/mL) | 1.8 (≈ 0.625 µg/mL) | 7.19 (≈ 2.5 µg/mL) | 7.19 (≈ 2.5 µg/mL) | – | – | – | – | – | –
15 | CCC1CCc2c(sc(NC(=O)c3cc([N+](=O)[O-])cc([N+](=O)[O-])c3)c2C(=O)O)C1 (stereo unspecified) | 2.98 (≈ 1.25 µg/mL) | 1.49 (≈ 0.625 µg/mL) | 1.49 (≈ 0.625 µg/mL) | 1.49 (≈ 0.625 µg/mL) | – | – | – | – | – | –
16 | CCC1CCc2c(sc(NC(=O)c3ccccc3)c2C(=O)O)C1 (stereo unspecified) | 11.8 (≈ 3.9 µg/mL) | 1.49 (≈ 0.491 µg/mL) | 0.73 (≈ 0.24 µg/mL) | 0.73 (≈ 0.24 µg/mL) | – | – | – | – | – | –
17 | CCC1CCc2c(sc(NC(=O)c3ccc(F)cc3F)c2C(=O)O)C1 (stereo unspecified) | 3.42 (≈ 1.25 µg/mL) | 1.71 (≈ 0.625 µg/mL) | 1.71 (≈ 0.625 µg/mL) | 1.71 (≈ 0.625 µg/mL) | – | – | – | – | – | –
18 | CCC1CCc2c(sc(NC(=O)c3ccc(Cl)cc3)c2C(=O)O)C1 (stereo unspecified) | 3.44 (≈ 1.25 µg/mL) | 3.44 (≈ 1.25 µg/mL) | 1.72 (≈ 0.626 µg/mL) | 3.44 (≈ 1.25 µg/mL) | – | – | – | – | – | –
19 | CC1CCc2c(sc(NC(=O)c3ccc(F)cc3)c2C(=O)O)C1 (stereo unspecified) | 1.47 (≈ 0.49 µg/mL) | 1.47 (≈ 0.49 µg/mL) | 1.47 (≈ 0.49 µg/mL) | 0.72 (≈ 0.24 µg/mL) | – | – | – | – | – | –
20 | CC1CCc2c(sc(NC(=O)c3ccc(F)cc3F)c2C(=O)O)C1 (stereo unspecified) | 1.4 (≈ 0.492 µg/mL) | 22.2 (≈ 7.82 µg/mL) | 11.1 (≈ 3.9 µg/mL) | 11.1 (≈ 3.9 µg/mL) | – | – | – | – | – | –
21 | COc1ccc(C(=O)Nc2sc3c(c2C(=O)O)CCC(C)C3)cc1 (stereo unspecified) | 1.42 (≈ 0.49 µg/mL) | 1.42 (≈ 0.49 µg/mL) | 90.6 (≈ 31.3 µg/mL) | 45.3 (≈ 15.6 µg/mL) | – | – | – | – | – | –
